Values after ≈ are worked out from the molar mass of the structure shown.
Legend:
Proteus vulgaris [1] = test: Antibacterial activity against Proteus vulgaris MTCC 1771 after 24 hrs; type: functional; settings: MTCC 1771, 24 h
How it was run: (§1)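 Agar well diffusion on Mueller Hinton agar seeded with 0.1 mL of a 10⁵ cfu/mL suspension in 0.85% saline. Compounds dissolved in DMSO, final concentrations 25–250 µg/mL, 0.1 mL loaded per 6 mm well. DMSO (1%) control; tetracycline (10 µg/mL) reference. Duplicate plates incubated 24 h at 37 °C. Inhibition zone read in mm. MIC taken as lowest concentration giving complete growth inhibition.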

Aspergillus flavus = test: Antifungal activity against Aspergillus flavus MTCC 2501 at 100 ug/ml after 48 hrs agar diffusion method; type: functional; settings: MTCC 2501, 48 h, read-out: IZ
How it was run: (§2)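 Fungal spore suspensions in sterile distilled water adjusted to 10⁶ cfu/mL; 0.1 mL spread on Sabouraud dextrose agar. Wells of 6 mm filled with 0.1 mL compound dilution in DMSO. DMSO (1%) control; nystatin (30 µg/mL) reference. Duplicate plates incubated at 28 °C for 48 h. Activity read as inhibition zone diameter in mm.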

Calu-1 = test: Anticancer activity against human Calu1 cells at 10 uM after 48 hrs by propidium iodide fluorescence assay; type: functional
How it was run: (§3)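 Propidium iodide DNA-fluorescence assay. Seeding 3000–7500 cells/well, 24 h recovery at 37 °C in 5% CO₂. Compounds in 0.1% DMSO added to triplicate wells at 10 µM. Flavopiridol 700 nM and gemcitabine 500 nM as reference inhibitors. Plates frozen at −80 °C for 24 h, thawed to room temperature, fluorescence read at excitation 530 nm and emission 620 nm. Percent cytotoxicity calculated.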

Escherichia coli [2] = test: Antibacterial activity against Escherichia coli MTCC 1650 at 50 ug/ml after 24 hrs agar diffusion method; type: functional; settings: MTCC 1650, 24 h, read-out: IZ; how it was run: as §1
Penicillium chrysogenum = test: Antifungal activity against Penicillium chrysogenum MTCC 1996 at 100 ug/ml after 48 hrs agar diffusion method; type: functional; settings: MTCC 1996, 48 h, read-out: IZ; how it was run: as §2
THP-1 [3] = test: Cytotoxicity against human THP1 cells assessed as CCK8 release at 10 uM after 24 hrs by ELISA; type: cell-based; settings: thp-1, 24 h
How it was run: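 Same THP-1 cytokine-assay cells, with compounds in 0.5% DMSO and LPS stimulation, were scored in parallel for cytotoxicity by CCK-8.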

Bacillus subtilis [4] = test: Antibacterial activity against Bacillus subtilis MTCC 1789 after 24 hrs; type: functional; settings: MTCC 1789, 24 h; how it was run: as §1
NCI-H460 = test: Anticancer activity against human H460 cells at 10 uM after 48 hrs by propidium iodide fluorescence assay; type: functional; how it was run: as §3
Staphylococcus aureus [5] = test: Antibacterial activity against Staphylococcus aureus MTCC 96 at 50 ug/ml after 24 hrs agar diffusion method; type: functional; settings: MTCC 96, 24 h, read-out: IZ; how it was run: as §1
THP-1 [6] = test: Antiinflammatory activity in human THP1 cells assessed as inhibition of LPS-induced IL6 release at 10 uM after 24 hrs by ELISA; type: functional; settings: THP-1, 24 h
How it was run: (§4)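 THP-1 cells grown in RPMI 1640 with 10% FBS, penicillin and streptomycin, then PMA-differentiated. Compounds in 0.5% DMSO preincubated 30 min at 37 °C before LPS (E. coli 0127:B8) stimulation. TNF-α and IL-6 release measured by kit per the manufacturer (BD Biosciences). Percent inhibition calculated relative to control. Dexamethasone 1 µM as reference.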

Klebsiella pneumoniae [7] = test: Antibacterial activity against Klebsiella pneumoniae NCIM 2957 at 50 ug/ml after 24 hrs agar diffusion method; type: functional; settings: NCIM 2957, 24 h, read-out: IZ; how it was run: as §1
Proteus vulgaris [8] = test: Antibacterial activity against Proteus vulgaris MTCC 1771 at 50 ug/ml after 24 hrs agar diffusion method; type: functional; settings: MTCC 1771, 24 h, read-out: IZ; how it was run: as §1
Escherichia coli [9] = test: Antibacterial activity against Escherichia coli MTCC 1650 after 24 hrs; type: functional; settings: MTCC 1650, 24 h; how it was run: as §1
Candida albicans = test: Antifungal activity against Candida albicans MTCC 227 at 100 ug/ml after 48 hrs agar diffusion method; type: functional; settings: MTCC 227, 48 h, read-out: IZ; how it was run: as §2
Trichoderma viride = test: Antifungal activity against Trichoderma viride MTCC 167 at 100 ug/ml after 48 hrs agar diffusion method; type: functional; settings: MTCC 167, 48 h, read-out: IZ; how it was run: as §2
HCT-116 = test: Anticancer activity against human HCT116 cells at 10 uM after 48 hrs by propidium iodide fluorescence assay; type: functional; how it was run: as §3
Aspergillus niger = test: Antifungal activity against Aspergillus niger MTCC 1781 at 100 ug/ml after 48 hrs agar diffusion method; type: functional; settings: MTCC 1781, 48 h, read-out: IZ; how it was run: as §2
Klebsiella pneumoniae [10] = test: Antibacterial activity against Klebsiella pneumoniae NCIM 2957 after 24 hrs; type: functional; settings: NCIM 2957, 24 h; how it was run: as §1
Staphylococcus aureus [11] = test: Antibacterial activity against Staphylococcus aureus MTCC 96 after 24 hrs; type: functional; settings: MTCC 96, 24 h; how it was run: as §1
PANC-1 = test: Anticancer activity against human PANC1 cells at 10 uM after 48 hrs by propidium iodide fluorescence assay; type: functional; how it was run: as §3
Bacillus subtilis [12] = test: Antibacterial activity against Bacillus subtilis MTCC 1789 at 50 ug/ml after 24 hrs agar diffusion method; type: functional; settings: MTCC 1789, 24 h, read-out: IZ; how it was run: as §1
ACHN = test: Anticancer activity against human ACHN cells at 10 uM after 48 hrs by propidium iodide fluorescence assay; type: functional; how it was run: as §3
THP-1 [13] = test: Antiinflammatory activity in human THP1 cells assessed as inhibition of LPS-induced TNFalpha release at 10 uM after 24 hrs by ELISA; type: functional; settings: THP-1, 24 h; how it was run: as §4

For COc1ccc(C(=O)/C=C/C=C(\Cl)c2ccc(F)cc2)cc1, the MIC (Proteus vulgaris [1]) was 50 µg/mL (≈ 158 µM), the zone of inhibition at 100 µg/mL (Aspergillus flavus) was 15 mm and the Activity (Calu-1) was 0%. For the same compound, the zone of inhibition at 50 µg/mL (Escherichia coli [2]) was 11 mm, the zone of inhibition at 100 µg/mL (Penicillium chrysogenum) was 15 mm and the Activity (THP-1 [3]) was 2%. It also gave an MIC (Bacillus subtilis [4]) of 50 µg/mL (≈ 158 µM), an Activity (NCI-H460) of 14% and a zone of inhibition at 50 µg/mL (Staphylococcus aureus [5]) of 16 mm. For the same compound, the inhibition at 10 µM (THP-1 [6]) was 6%, the zone of inhibition at 50 µg/mL (Klebsiella pneumoniae [7]) was 15 mm and the zone of inhibition at 50 µg/mL (Proteus vulgaris [8]) was 16 mm. For the same compound, the MIC (Escherichia coli [9]) was 50 µg/mL (≈ 158 µM), the zone of inhibition at 100 µg/mL (Candida albicans) was 8 mm and the zone of inhibition at 100 µg/mL (Trichoderma viride) was 14 mm. For the same compound, the Activity (HCT-116) was 0%, the zone of inhibition at 100 µg/mL (Aspergillus niger) was 8 mm and the MIC (Klebsiella pneumoniae [10]) was 50 µg/mL (≈ 158 µM). For the same compound, the MIC (Staphylococcus aureus [11]) was 50 µg/mL (≈ 158 µM), the Activity (PANC-1) was 1% and the zone of inhibition at 50 µg/mL (Bacillus subtilis [12]) was 15 mm. For the same compound, the Activity (ACHN) was 17% and the inhibition at 10 µM (THP-1 [13]) was 0%.
In the case of COc1ccc(C(=O)/C=C/C=C(\Cl)c2cccc(Cl)c2)c(OC)c1, the MIC (Proteus vulgaris [1]) is reported as 50 µg/mL (≈ 138 µM), the zone of inhibition at 100 µg/mL (Aspergillus flavus) is reported as 15 mm and the Activity (Calu-1) is reported as 40%. It also gave a zone of inhibition at 50 µg/mL (Escherichia coli [2]) of 12 mm, a zone of inhibition at 100 µg/mL (Penicillium chrysogenum) of 10 mm and an Activity (THP-1 [3]) of 0%. It also gave an MIC (Bacillus subtilis [4]) of 50 µg/mL (≈ 138 µM), an Activity (NCI-H460) of 31% and a zone of inhibition at 50 µg/mL (Staphylococcus aureus [5]) of 16 mm. The inhibition at 10 µM (THP-1 [6]) was 7%, the zone of inhibition at 50 µg/mL (Klebsiella pneumoniae [7]) was 16 mm and the zone of inhibition at 50 µg/mL (Proteus vulgaris [8]) was 13 mm. The MIC (Escherichia coli [9]) was 50 µg/mL (≈ 138 µM), the zone of inhibition at 100 µg/mL (Candida albicans) was 10 mm and the zone of inhibition at 100 µg/mL (Trichoderma viride) was 13 mm. The Activity (HCT-116) was 37%, the zone of inhibition at 100 µg/mL (Aspergillus niger) was 14 mm and the MIC (Klebsiella pneumoniae [10]) was 50 µg/mL (≈ 138 µM). The MIC (Staphylococcus aureus [11]) was 50 µg/mL (≈ 138 µM), the Activity (PANC-1) was 32% and the zone of inhibition at 50 µg/mL (Bacillus subtilis [12]) was 18 mm. The Activity (ACHN) was 32% and the inhibition at 10 µM (THP-1 [13]) was 0%.
Compound COc1ccc(C(=O)/C=C/C=C(\Cl)c2ccc(Cl)cc2)c(OC)c1 has an MIC (Proteus vulgaris [1]) of 50 µg/mL (≈ 138 µM), a zone of inhibition at 100 µg/mL (Aspergillus flavus) of 12 mm and an Activity (Calu-1) of 32%. It also gave a zone of inhibition at 50 µg/mL (Escherichia coli [2]) of 10 mm, a zone of inhibition at 100 µg/mL (Penicillium chrysogenum) of 14 mm and an Activity (THP-1 [3]) of 0%. It also gave an MIC (Bacillus subtilis [4]) of 50 µg/mL (≈ 138 µM), an Activity (NCI-H460) of 21% and a zone of inhibition at 50 µg/mL (Staphylococcus aureus [5]) of 13 mm. It also gave an inhibition at 10 µM (THP-1 [6]) of 43%, a zone of inhibition at 50 µg/mL (Klebsiella pneumoniae [7]) of 15 mm and a zone of inhibition at 50 µg/mL (Proteus vulgaris [8]) of 18 mm. The MIC (Escherichia coli [9]) was 50 µg/mL (≈ 138 µM), the zone of inhibition at 100 µg/mL (Trichoderma viride) was 12 mm and the Activity (HCT-116) was 26%. The zone of inhibition at 100 µg/mL (Aspergillus niger) was 14 mm, the MIC (Klebsiella pneumoniae [10]) was 50 µg/mL (≈ 138 µM) and the MIC (Staphylococcus aureus [11]) was 50 µg/mL (≈ 138 µM). It also gave an Activity (PANC-1) of 32%, a zone of inhibition at 50 µg/mL (Bacillus subtilis [12]) of 14 mm and an Activity (ACHN) of 37%. It also gave an inhibition at 10 µM (THP-1 [13]) of 0%.
COc1ccc(/C(Cl)=C/C=C/C(=O)c2ccc(OC)cc2OC)cc1 showed an MIC (Proteus vulgaris [1]) of 50 µg/mL (≈ 139 µM), a zone of inhibition at 100 µg/mL (Aspergillus flavus) of 12 mm and an Activity (Calu-1) of 31%. For the same compound, the zone of inhibition at 50 µg/mL (Escherichia coli [2]) was 14 mm, the zone of inhibition at 100 µg/mL (Penicillium chrysogenum) was 12 mm and the Activity (THP-1 [3]) was 0%. The MIC (Bacillus subtilis [4]) was 50 µg/mL (≈ 139 µM), the Activity (NCI-H460) was 33% and the zone of inhibition at 50 µg/mL (Staphylococcus aureus [5]) was 12 mm. It also gave an inhibition at 10 µM (THP-1 [6]) of 49%, a zone of inhibition at 50 µg/mL (Klebsiella pneumoniae [7]) of 12 mm and a zone of inhibition at 50 µg/mL (Proteus vulgaris [8]) of 15 mm. The MIC (Escherichia coli [9]) was 50 µg/mL (≈ 139 µM), the zone of inhibition at 100 µg/mL (Candida albicans) was 8 mm and the zone of inhibition at 100 µg/mL (Trichoderma viride) was 14 mm. For the same compound, the Activity (HCT-116) was 31%, the zone of inhibition at 100 µg/mL (Aspergillus niger) was 15 mm and the MIC (Klebsiella pneumoniae [10]) was 50 µg/mL (≈ 139 µM). For the same compound, the MIC (Staphylococcus aureus [11]) was 50 µg/mL (≈ 139 µM), the Activity (PANC-1) was 31% and the zone of inhibition at 50 µg/mL (Bacillus subtilis [12]) was 20 mm. The Activity (ACHN) was 33% and the inhibition at 10 µM (THP-1 [13]) was 0%.
COc1ccc(C(=O)/C=C/C=C(\Cl)c2ccc(Cl)cc2)cc1 gave an MIC (Proteus vulgaris [1]) of 50 µg/mL (≈ 150 µM), a zone of inhibition at 100 µg/mL (Aspergillus flavus) of 12 mm and an Activity (Calu-1) of 32%. For the same compound, the zone of inhibition at 100 µg/mL (Penicillium chrysogenum) was 12 mm, the Activity (THP-1 [3]) was 28% and the MIC (Bacillus subtilis [4]) was 50 µg/mL (≈ 150 µM). It also gave an Activity (NCI-H460) of 33%, an inhibition at 10 µM (THP-1 [6]) of 95% and a zone of inhibition at 50 µg/mL (Klebsiella pneumoniae [7]) of 10 mm. The MIC (Escherichia coli [9]) was 50 µg/mL (≈ 150 µM), the zone of inhibition at 100 µg/mL (Candida albicans) was 10 mm and the zone of inhibition at 100 µg/mL (Trichoderma viride) was 12 mm. The Activity (HCT-116) was 29%, the zone of inhibition at 100 µg/mL (Aspergillus niger) was 13 mm and the MIC (Klebsiella pneumoniae [10]) was 50 µg/mL (≈ 150 µM). It also gave an MIC (Staphylococcus aureus [11]) of 50 µg/mL (≈ 150 µM), an Activity (PANC-1) of 30% and an Activity (ACHN) of 35%. For the same compound, the inhibition at 10 µM (THP-1 [13]) was 67%.

Reference: ChEMBL document CHEMBL1157556, “Synthesis and biological screening of a combinatorial library of beta-chlorovinyl chalcones as anticancer, anti-inflammatory and antimicrobial agents” (Bioorg Med Chem, 2010)
